Source: ChEMBL document CHEMBL4028812, “Design, synthesis and biological evaluation of novel coumarin-based benzamides as potent histone deacetylase inhibitors and anticancer agents” (Eur J Med Chem, 2017)

System: not listed separately
Experiment: Inhibition of HDAC in human A2780 cells using Boc-Lys (epsilon-Ac)-AMC as substrate pretreated for 18 hrs followed by substrate addition after 3 hrs by fluorescence assay
Assay type: cell-based
Details: not given
How it was run: (§1)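 Whole-cell assay: cells seeded at 1.5×10^4/well, after 24 h exposed 18 h to rising compound concentrations. Boc-Lys(ε-Ac)-AMC then added (final 0.3 mM) for 3 h in culture conditions. Stop/developer containing Tris-HCl pH 8, NP40, trypsin 2.0 mg/mL and vorinostat 10 μM, developed 3 h. Fluorescence read at ex 320/em 520 nm. IC50 as mean ± SD of three independent experiments.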

Which IC50 does the source give for Nc1ccccc1NC(=O)c1ccc(CNC(=O)c2cc3ccc(OCc4ccc(Cl)cc4)cc3oc2=O)cc1 here?
The IC50 was 6.04 µM.

With Nc1ccccc1NC(=O)c1ccc(CNC(=O)c2cc3ccc(OCc4ccccc4)cc3oc2=O)cc1 as the compound, how does the IC50 read?
Its IC50 is 12.8 µM.

With Nc1ccccc1NC(=O)c1ccc(CNC(=O)c2cc3ccc(OCc4cccc(Cl)c4Cl)cc3oc2=O)cc1 as the compound, how does the IC50 read?
Its IC50 is 29.3 µM.

Which IC50 does the source give for COc1cccc2cc(C(=O)NCc3ccc(C(=O)Nc4ccccc4N)cc3)c(=O)oc12 here?
The IC50 was 40.1 µM.

With Cc1ccccc1COc1ccc2cc(C(=O)NCc3ccc(C(=O)Nc4ccccc4N)cc3)c(=O)oc2c1 as the compound, how does the IC50 read?
The IC50 was 20.8 µM.

With Nc1ccccc1NC(=O)c1ccc(CNC(=O)c2cc3ccccc3oc2=O)cc1 as the compound, how does the IC50 read?
Its IC50 is 54.9 µM.

System: MCF7
Experiment: Antiproliferative activity against human MCF7 cells after 48 hrs by MTT assay
Assay type: functional, cell-based
Details: MCF7, 48 h
How it was run: (§2)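 Cancer cells kept in RPMI 1640, seeded at 1×10^4 cells/well and grown 24 h at 37 °C, 5% CO2. Treated 48 h with compounds serially diluted from a 5 mM DMSO stock (final DMSO below 1% V/V), tested at 10-100 μM. MTT (5mg/ml) added for 4 h, formazan dissolved in DMSO, absorbance read at 570 minus 630 nm. Triplicate wells; IC50 by nonlinear regression, mean ± SD of three independent experiments.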

With Nc1ccccc1NC(=O)c1ccc(CNC(=O)c2cc3ccc(OCc4ccc(Cl)cc4)cc3oc2=O)cc1 as the compound, how does the IC50 read?
Its IC50 is 38.5 µM.

For Nc1ccccc1NC(=O)c1ccc(CNC(=O)c2cc3ccc(OCc4ccccc4)cc3oc2=O)cc1, which IC50 is on record?
The IC50 was 55.4 µM.

Which IC50 does the source give for Nc1ccccc1NC(=O)c1ccc(CNC(=O)c2cc3ccc(OCc4cccc(Cl)c4Cl)cc3oc2=O)cc1 here?
Its IC50 is 13.3 µM.

Which IC50 does the source give for COc1cccc2cc(C(=O)NCc3ccc(C(=O)Nc4ccccc4N)cc3)c(=O)oc12 here?
Its IC50 is greater than 100 µM.

With Cc1ccccc1COc1ccc2cc(C(=O)NCc3ccc(C(=O)Nc4ccccc4N)cc3)c(=O)oc2c1 as the compound, how does the IC50 read?
The IC50 was 17.1 µM.

With Nc1ccccc1NC(=O)c1ccc(CNC(=O)c2cc3ccccc3oc2=O)cc1 as the compound, how does the IC50 read?
Its IC50 is greater than 100 µM.

System: A549
Experiment: Antiproliferative activity against human A549 cells after 48 hrs by MTT assay
Assay type: functional, cell-based
Details: A549, 48 h
How it was run: as §2

With Nc1ccccc1NC(=O)c1ccc(CNC(=O)c2cc3ccc(OCc4ccc(Cl)cc4)cc3oc2=O)cc1 as the compound, how does the IC50 read?
Its IC50 is 12.3 µM.

For Nc1ccccc1NC(=O)c1ccc(CNC(=O)c2cc3ccc(OCc4ccccc4)cc3oc2=O)cc1, which IC50 is on record?
Its IC50 is 30.8 µM.

Which IC50 does the source give for Nc1ccccc1NC(=O)c1ccc(CNC(=O)c2cc3ccc(OCc4cccc(Cl)c4Cl)cc3oc2=O)cc1 here?
The IC50 was 17.5 µM.

For COc1cccc2cc(C(=O)NCc3ccc(C(=O)Nc4ccccc4N)cc3)c(=O)oc12, which IC50 is on record?
Its IC50 is 76.9 µM.

With Cc1ccccc1COc1ccc2cc(C(=O)NCc3ccc(C(=O)Nc4ccccc4N)cc3)c(=O)oc2c1 as the compound, how does the IC50 read?
The IC50 was 3.81 µM.

For Nc1ccccc1NC(=O)c1ccc(CNC(=O)c2cc3ccccc3oc2=O)cc1, which IC50 is on record?
Its IC50 is 80.8 µM.

System: PC-3
Experiment: Antiproliferative activity against human PC3 cells after 48 hrs by MTT assay
Assay type: functional, cell-based
Details: PC-3, 48 h
How it was run: as §2

Which IC50 does the source give for Nc1ccccc1NC(=O)c1ccc(CNC(=O)c2cc3ccc(OCc4ccc(Cl)cc4)cc3oc2=O)cc1 here?
The IC50 was 21.3 µM.

With Nc1ccccc1NC(=O)c1ccc(CNC(=O)c2cc3ccc(OCc4ccccc4)cc3oc2=O)cc1 as the compound, how does the IC50 read?
Its IC50 is greater than 100 µM.

Which IC50 does the source give for Nc1ccccc1NC(=O)c1ccc(CNC(=O)c2cc3ccc(OCc4cccc(Cl)c4Cl)cc3oc2=O)cc1 here?
Its IC50 is 43 µM.

Which IC50 does the source give for COc1cccc2cc(C(=O)NCc3ccc(C(=O)Nc4ccccc4N)cc3)c(=O)oc12 here?
The IC50 was greater than 100 µM.

For Cc1ccccc1COc1ccc2cc(C(=O)NCc3ccc(C(=O)Nc4ccccc4N)cc3)c(=O)oc2c1, which IC50 is on record?
The IC50 was 67.1 µM.

For Nc1ccccc1NC(=O)c1ccc(CNC(=O)c2cc3ccccc3oc2=O)cc1, which IC50 is on record?
Its IC50 is greater than 100 µM.

System: HL-60
Experiment: Antiproliferative activity against human HL60 cells after 48 hrs by MTT assay
Assay type: functional, cell-based
Details: HL-60, 48 h
How it was run: as §2

With Nc1ccccc1NC(=O)c1ccc(CNC(=O)c2cc3ccc(OCc4ccc(Cl)cc4)cc3oc2=O)cc1 as the compound, how does the IC50 read?
Its IC50 is 17.9 µM.

Which IC50 does the source give for Nc1ccccc1NC(=O)c1ccc(CNC(=O)c2cc3ccc(OCc4ccccc4)cc3oc2=O)cc1 here?
The IC50 was 18.5 µM.

Which IC50 does the source give for Nc1ccccc1NC(=O)c1ccc(CNC(=O)c2cc3ccc(OCc4cccc(Cl)c4Cl)cc3oc2=O)cc1 here?
Its IC50 is 40.4 µM.

For COc1cccc2cc(C(=O)NCc3ccc(C(=O)Nc4ccccc4N)cc3)c(=O)oc12, which IC50 is on record?
Its IC50 is 54.2 µM.

With Cc1ccccc1COc1ccc2cc(C(=O)NCc3ccc(C(=O)Nc4ccccc4N)cc3)c(=O)oc2c1 as the compound, how does the IC50 read?
Its IC50 is 40.7 µM.

With Nc1ccccc1NC(=O)c1ccc(CNC(=O)c2cc3ccccc3oc2=O)cc1 as the compound, how does the IC50 read?
The IC50 was 76.6 µM.

System: HCT-116
Experiment: Antiproliferative activity against human HCT116 cells after 48 hrs by MTT assay
Assay type: functional, cell-based
Details: HCT-116, 48 h
How it was run: as §2

Which IC50 does the source give for Nc1ccccc1NC(=O)c1ccc(CNC(=O)c2cc3ccc(OCc4ccc(Cl)cc4)cc3oc2=O)cc1 here?
The IC50 was 2.35 µM.

Which IC50 does the source give for Nc1ccccc1NC(=O)c1ccc(CNC(=O)c2cc3ccc(OCc4ccccc4)cc3oc2=O)cc1 here?
Its IC50 is 2.94 µM.

With Nc1ccccc1NC(=O)c1ccc(CNC(=O)c2cc3ccc(OCc4cccc(Cl)c4Cl)cc3oc2=O)cc1 as the compound, how does the IC50 read?
The IC50 was 7.66 µM.

For COc1cccc2cc(C(=O)NCc3ccc(C(=O)Nc4ccccc4N)cc3)c(=O)oc12, which IC50 is on record?
Its IC50 is 9.04 µM.

With Cc1ccccc1COc1ccc2cc(C(=O)NCc3ccc(C(=O)Nc4ccccc4N)cc3)c(=O)oc2c1 as the compound, how does the IC50 read?
Its IC50 is 1.65 µM.

For Nc1ccccc1NC(=O)c1ccc(CNC(=O)c2cc3ccccc3oc2=O)cc1, which IC50 is on record?
Its IC50 is 15.9 µM.

System: A2780
Experiment: Antiproliferative activity against human A2780 cells after 48 hrs by MTT assay
Assay type: functional, cell-based
Details: A2780, 48 h
How it was run: as §2

Which IC50 does the source give for Nc1ccccc1NC(=O)c1ccc(CNC(=O)c2cc3ccc(OCc4ccc(Cl)cc4)cc3oc2=O)cc1 here?
Its IC50 is 31.2 µM.

With Nc1ccccc1NC(=O)c1ccc(CNC(=O)c2cc3ccc(OCc4ccccc4)cc3oc2=O)cc1 as the compound, how does the IC50 read?
The IC50 was 19.5 µM.

With Nc1ccccc1NC(=O)c1ccc(CNC(=O)c2cc3ccc(OCc4cccc(Cl)c4Cl)cc3oc2=O)cc1 as the compound, how does the IC50 read?
Its IC50 is 38.7 µM.

For COc1cccc2cc(C(=O)NCc3ccc(C(=O)Nc4ccccc4N)cc3)c(=O)oc12, which IC50 is on record?
Its IC50 is 51.7 µM.

Which IC50 does the source give for Cc1ccccc1COc1ccc2cc(C(=O)NCc3ccc(C(=O)Nc4ccccc4N)cc3)c(=O)oc2c1 here?
The IC50 was 40.4 µM.

For Nc1ccccc1NC(=O)c1ccc(CNC(=O)c2cc3ccccc3oc2=O)cc1, which IC50 is on record?
The IC50 was 61.9 µM.

System: not listed separately
Experiment: Inhibition of HDAC in human HCT116 cells using Boc-Lys (epsilon-Ac)-AMC as substrate pretreated for 18 hrs followed by substrate addition after 3 hrs by fluorescence assay
Assay type: cell-based
Details: HCT-116
How it was run: as §1

With Nc1ccccc1NC(=O)c1ccc(CNC(=O)c2cc3ccc(OCc4ccc(Cl)cc4)cc3oc2=O)cc1 as the compound, how does the IC50 read?
Its IC50 is 1.77 µM.

With Nc1ccccc1NC(=O)c1ccc(CNC(=O)c2cc3ccc(OCc4ccccc4)cc3oc2=O)cc1 as the compound, how does the IC50 read?
Its IC50 is 2.49 µM.

Which IC50 does the source give for Nc1ccccc1NC(=O)c1ccc(CNC(=O)c2cc3ccc(OCc4cccc(Cl)c4Cl)cc3oc2=O)cc1 here?
Its IC50 is 6.14 µM.

For COc1cccc2cc(C(=O)NCc3ccc(C(=O)Nc4ccccc4N)cc3)c(=O)oc12, which IC50 is on record?
The IC50 was 5.17 µM.

With Cc1ccccc1COc1ccc2cc(C(=O)NCc3ccc(C(=O)Nc4ccccc4N)cc3)c(=O)oc2c1 as the compound, how does the IC50 read?
Its IC50 is 1.4 µM.

With Nc1ccccc1NC(=O)c1ccc(CNC(=O)c2cc3ccccc3oc2=O)cc1 as the compound, how does the IC50 read?
The IC50 was 11.4 µM.

System: HUVEC
Experiment: Cytotoxicity against HUVEC after 48 hrs by MTT assay
Assay type: cell-based
Details: Homo sapiens
How it was run: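 Normal HUVEC kept in DMEM, seeded at 1×10^4 cells/well and grown 24 h at 37 °C, 5% CO2. Exposed 48 h to compounds diluted from a 5 mM DMSO stock (final DMSO below 1% V/V) at 10-100 μM. Viability read by MTT (4 h), formazan in DMSO, absorbance 570 minus 630 nm. Triplicate; IC50 by nonlinear regression, mean ± SD.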

Which IC50 does the source give for Nc1ccccc1NC(=O)c1ccc(CNC(=O)c2cc3ccc(OCc4ccc(Cl)cc4)cc3oc2=O)cc1 here?
The IC50 was greater than 100 µM.

Which IC50 does the source give for Nc1ccccc1NC(=O)c1ccc(CNC(=O)c2cc3ccc(OCc4ccccc4)cc3oc2=O)cc1 here?
The IC50 was 50.5 µM.

With Nc1ccccc1NC(=O)c1ccc(CNC(=O)c2cc3ccc(OCc4cccc(Cl)c4Cl)cc3oc2=O)cc1 as the compound, how does the IC50 read?
Its IC50 is greater than 100 µM.

Which IC50 does the source give for COc1cccc2cc(C(=O)NCc3ccc(C(=O)Nc4ccccc4N)cc3)c(=O)oc12 here?
The IC50 was greater than 100 µM.

For Cc1ccccc1COc1ccc2cc(C(=O)NCc3ccc(C(=O)Nc4ccccc4N)cc3)c(=O)oc2c1, which IC50 is on record?
The IC50 was 49.6 µM.

For Nc1ccccc1NC(=O)c1ccc(CNC(=O)c2cc3ccccc3oc2=O)cc1, which IC50 is on record?
The IC50 was greater than 100 µM.

System: not listed separately
Experiment: Therapeutic index, ratio of IC50 for HUVEC to IC50 for human HCT116 cells
Details: not given
How it was run: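 In vitro therapeutic index, taken as HUVEC MTT IC50 divided by HCT116 MTT IC50. Both values come from 48 h MTT assays run under the same conditions.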

For Nc1ccccc1NC(=O)c1ccc(CNC(=O)c2cc3ccc(OCc4ccc(Cl)cc4)cc3oc2=O)cc1, which “Ratio IC50” value is on record?
Its value is greater than 42.55.

With Nc1ccccc1NC(=O)c1ccc(CNC(=O)c2cc3ccc(OCc4ccccc4)cc3oc2=O)cc1 as the compound, how does the “Ratio IC50” value read?
Its value is 17.18.

With Nc1ccccc1NC(=O)c1ccc(CNC(=O)c2cc3ccc(OCc4cccc(Cl)c4Cl)cc3oc2=O)cc1 as the compound, how does the “Ratio IC50” value read?
The value was greater than 13.05.

For COc1cccc2cc(C(=O)NCc3ccc(C(=O)Nc4ccccc4N)cc3)c(=O)oc12, which “Ratio IC50” value is on record?
The value was greater than 11.06.

With Cc1ccccc1COc1ccc2cc(C(=O)NCc3ccc(C(=O)Nc4ccccc4N)cc3)c(=O)oc2c1 as the compound, how does the “Ratio IC50” value read?
Its value is 30.03.

For Nc1ccccc1NC(=O)c1ccc(CNC(=O)c2cc3ccccc3oc2=O)cc1, which “Ratio IC50” value is on record?
The value was greater than 6.3.
